Reference: ChEMBL document CHEMBL4311975, “Exploration of the antibiotic potentiating activity of indolglyoxylpolyamines” (Eur J Med Chem, 2019)

Columns and labels:
Pseudomonas aeruginosa [1] = experiment: Induction of membrane depolarization in Pseudomonas aeruginosa measured after 15 mins by DiSC3(5) dye based spectrofluorometric method; format: functional, organism-based
How it was run: (§1)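 Bacteria were grown 24 h in MHB at 37 °C, washed in 250 mM sucrose with 5 mM MgSO4, and loaded with 3 μM DiSC3(5) for 1 h at 37 °C. Unbound dye was washed away before compound was added at varied concentrations. Fluorescence was recorded after 15 min on a spectrofluorometer, with pure 3 μM dye as the maximum. CTAB (0.01%) served as positive control.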

Staphylococcus aureus [2] = experiment: Induction of membrane depolarization in Staphylococcus aureus measured after 15 mins by DiSC3(5) dye based spectrofluorometric method; format: functional, organism-based; how it was run: as §1
Klebsiella aerogenes = experiment: Disruption of membrane integrity in Enterobacter aerogenes EA289 assessed as increase in beta-lactamase hydrolysis by using chromogenic nitrocefin as substrate by spectrophotometry analysis; format: functional
How it was run: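 E. aerogenes EA289 was grown in MHB at 37 °C to OD600 0.5, washed in 20 mM potassium phosphate (pH 7.2) with 1 mM MgCl2, and readjusted to OD600 0.5. Cells were exposed to compound at 3.9–250 μM final with nitrocefin at 50 μg/mL final, at room temperature. Hydrolysis was followed as the absorbance rise at 490 nm.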

Staphylococcus aureus [3] = experiment: Antibacterial activity against Staphylococcus aureus ATCC 25923 assessed as growth inhibition incubated for 18 hrs by broth dilution method; format: functional; details: ATCC 25923, 18 h
How it was run: (§2)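 Broth microdilution following CA-SFM recommendations. Inoculum was 10^5 CFU in Mueller-Hinton broth with two-fold serial drug dilutions. Plates were incubated 18 h at 37 °C. MIC was the lowest concentration giving complete inhibition of visible growth. Values are means, n = 3.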

[4] = tested on: Staphylococcus intermedius; experiment: Antibacterial activity against Staphylococcus intermedius 1051997 assessed as growth inhibition incubated for 18 hrs by broth dilution method; format: functional; details: Staphylococcus intermedius, 1051997, 18 h; how it was run: as §2
Pseudomonas aeruginosa [5] = experiment: Antibacterial activity against Pseudomonas aeruginosa ATCC 27853 assessed as growth inhibition incubated for 18 hrs by broth dilution method; format: functional; details: ATCC 27853, 18 h; how it was run: as §2
Escherichia coli [6] = experiment: Antibacterial activity against Escherichia coli ATCC 25922 assessed as growth inhibition incubated for 18 hrs by broth dilution method; format: functional; details: ATCC 25922, 18 h; how it was run: as §2
Klebsiella pneumoniae [7] = experiment: Antibacterial activity against Klebsiella pneumoniae ATCC 700603 assessed as growth inhibition incubated for 18 hrs by resazurin dye based assay; format: functional; details: Klebsiella pneumoniae, 700603, 18 h
How it was run: (§3)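 Overnight cultures were diluted 40-fold in MHB and grown 1.5–2 h at 37 °C to mid-log phase. Cells were added at 5×10^5 CFU/mL final to two-fold compound dilutions (0.008–32 μg/mL final), in duplicate, for 18 h at 37 °C. Resazurin (0.001% final) was added for 2 h and MIC read by eye. Means, n = 2.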

Acinetobacter baumannii [8] = experiment: Antibacterial activity against Acinetobacter baumannii ATCC 19606 assessed as growth inhibition incubated for 18 hrs by resazurin dye based assay; format: functional; details: ATCC 19606 = CIP 70.34 = JCM 6841, 18 h; how it was run: as §3
Candida albicans = experiment: Antifungal activity against Candida albicans ATCC 90028 assessed as growth inhibition incubated for 36 hrs by resazurin dye based assay; format: functional; details: ATCC 90028, 36 h
How it was run: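 Yeast was grown 3 days on YPD agar at 30 °C. Colonies were suspended and diluted in YNB broth to 2.5×10^3 CFU/mL, then added to two-fold compound dilutions (0.008–32 μg/mL final), in duplicate. Plates stood 36 h at 35 °C without shaking. Means, n = 2.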

Cryptococcus neoformans = experiment: Antifungal activity against Cryptococcus neoformans ATCC 208821 assessed as growth inhibition incubated for 36 hrs by resazurin dye based assay; format: functional; details: ATCC 208821, 36 h
How it was run: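 Cryptococcus was grown 3 days on YPD agar at 30 °C, suspended, and diluted in YNB broth to 2.5×10^3 CFU/mL. Cells were exposed to 0.008–32 μg/mL compound (final), in duplicate, for 36 h at 35 °C without shaking. Resazurin (0.006% final) was added for a further 3 h. MIC was read from absorbance at OD570–600. Means, n = 2.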

Pseudomonas aeruginosa [9] = experiment: Potentiation of doxycycline-induced antibacterial activity against Pseudomonas aeruginosa ATCC 27853 assessed as concentration required to restore 2 ug/ml doxycycline activity measured after 18 hrs; format: functional
How it was run: (§4)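 Inoculum was 5×10^5 CFU in MHB with two-fold serial dilutions of adjuvant plus fixed doxycycline at 2 μg/mL. […] Repeated independently in triplicate.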

L6 = experiment: Cytotoxicity against rat L6 cells measured after 72 hrs by alamar blue assay; format: cell-based; details: L6, 72 h
How it was run: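 Rat L6 myoblasts, 4×10^4/well in RPMI 1640 with L-glutamine and 10% FBS, received seven 3-fold dilutions (90 to 0.123 μg/mL) for 72 h. Alamar Blue was added for 2 h and fluorescence read at ex 536/em 588 nm. Podophyllotoxin served as reference. Means, n = 2.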

[10] = Cytotoxicity against human HEK293 cells measured after 20 hrs by resazurin dye based fluorescence assay; format: cell-based
How it was run: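 HEK293 cells, 5,000/well in DMEM with 10% FBS, were exposed to compound for 20 h at 37 °C, 5% CO2. Resazurin (100 μM final) was added for 3 h, then fluorescence read at ex 560/em 590. Signal was normalised to tamoxifen (74 μg/mL, 0%) and untreated growth (100%), and CC50 came from dose-response fitting. Top dose 32 μg/mL. Means, n = 2.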

[11] = Hemolytic activity against Sprague-Dawley rat RBC assessed as release of hemoglobin at 50 uM incubated for 1 hr relative to control; format: ADME, cell-based, Erythrocyte; details: red blood cells (erythrocytes), read-out: Activity
How it was run: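 Fresh Sprague-Dawley rat erythrocytes were washed in saline and resuspended at 2% v/v. Cells were incubated with compound in DMSO/PBS for 1 h at 37 °C, then centrifuged at 200 g, and supernatant absorbance read at 540 nm. Results were normalised to DMSO/PBS (0%) and 0.1% Triton X-100 (100%). Single-point testing used 50 μM; HC50 came from 10-point curves. Means of three experiments.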

Pseudomonas aeruginosa [12] = experiment: Disruption of membrane integrity in Pseudomonas aeruginosa PAO1 assessed as increase in extracellular ATP level by luciferin-luciferase reagent based luminescence assay; format: functional, organism-based
How it was run: (§5)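 Growing bacteria (P. aeruginosa PAO1 or S. aureus) in MHB at 37 °C were mixed 9:1 with compound, at 4× MIC, and vortexed for 1 s. Luciferin-luciferase reagent was added immediately and luminescence read for 5 s. ATP was quantified by internal standard addition. Squalamine served as positive control.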

Staphylococcus aureus [13] = experiment: Disruption of membrane integrity in Staphylococcus aureus assessed as increase in extracellular ATP level by luciferin-luciferase reagent based luminescence assay; format: functional, organism-based; how it was run: as §5
Pseudomonas aeruginosa [14] = experiment: Potentiation of erythromycin-induced antibacterial activity against Pseudomonas aeruginosa ATCC 27853 assessed as concentration required to restore 2 ug/ml erythromycin activity measured after 18 hrs; format: functional
Pseudomonas aeruginosa [15] = experiment: Potentiation of chloramphenicol-induced antibacterial activity against Pseudomonas aeruginosa ATCC 27853 assessed as concentration required to restore 2 ug/ml chloramphenicol activity measured after 18 hrs; format: functional
Pseudomonas aeruginosa [16] = experiment: Potentiation of nalidixic acid-induced antibacterial activity against Pseudomonas aeruginosa ATCC 27853 assessed as concentration required to restore 2 ug/ml nalidixic acid activity measured after 18 hrs; format: functional
Escherichia coli [17] = experiment: Potentiation of doxycycline-induced antibacterial activity against Escherichia coli ATCC 25922 assessed as concentration required to restore 2 ug/ml doxycycline activity measured after 18 hrs; format: functional; how it was run: as §4
Escherichia coli [18] = experiment: Potentiation of nalidixic acid-induced antibacterial activity against Escherichia coli ATCC 25922 assessed as concentration required to restore 2 ug/ml nalidixic acid activity measured after 18 hrs; format: functional
Klebsiella pneumoniae [19] = experiment: Potentiation of doxycycline-induced antibacterial activity against Klebsiella pneumoniae ATCC 13443 assessed as concentration required to restore 2 ug/ml doxycycline activity measured after 18 hrs; format: functional; how it was run: as §4
Klebsiella pneumoniae [20] = experiment: Potentiation of nalidixic acid-induced antibacterial activity against Klebsiella pneumoniae ATCC 13443 assessed as concentration required to restore 2 ug/ml nalidixic acid activity measured after 18 hrs; format: functional
Acinetobacter baumannii [21] = experiment: Potentiation of doxycycline-induced antibacterial activity against Acinetobacter baumannii AYE assessed as concentration required to restore 2 ug/ml doxycycline activity measured after 18 hrs; format: functional; how it was run: as §4
Acinetobacter baumannii [22] = experiment: Potentiation of nalidixic acid-induced antibacterial activity against Acinetobacter baumannii AYE assessed as concentration required to restore 2 ug/ml nalidixic acid activity measured after 18 hrs; format: functional

Activity (Klebsiella aerogenes)	MIC (Staphylococcus aureus [3]) [µM]	MIC [4] [µM]	MIC (Pseudomonas aeruginosa [5]) [µM]	MIC (Escherichia coli [6]) [µM]	MIC (Klebsiella pneumoniae [7]) [µM]	MIC (Acinetobacter baumannii [8]) [µM]	MIC (Candida albicans) [µM]	MIC (Cryptococcus neoformans) [µM]	Activity (Pseudomonas aeruginosa [12])	SMILES	Activity (Pseudomonas aeruginosa [1])	Activity (Staphylococcus aureus [2])	Activity (Pseudomonas aeruginosa [9]) [µM]	IC50 (L6) [µM]	CC50 at 20 h [10] [µM]	hemolysis at 1 h, 50 µM [11] [%]	Activity (Staphylococcus aureus [13])	other results
Dose-dependent effect	25	> 200	200	200	> 39.6	> 39.6	> 39.6	4.9	Dose-dependent effect	O=C(NCCCNCCCCNCCCNC(=O)C(=O)c1c[nH]c2c(F)cccc12)C(=O)c1c[nH]c2c(F)cccc12.O=C(O)C(F)(F)F.O=C(O)C(F)(F)F	Dose-dependent effect	Dose-dependent effect	3.125	38.7	18.7	8.4	Dose-dependent effect	
Dose-dependent effect	3.12	3.12	50	25	34.4	> 34.4	> 34.4	2.2	Dose-dependent effect	O=C(NCCCNCCCCNCCCNC(=O)C(=O)c1c[nH]c2ccc(Br)cc12)C(=O)c1c[nH]c2ccc(Br)cc12.O=C(O)C(F)(F)F.O=C(O)C(F)(F)F	Dose-dependent effect	Dose-dependent effect	3.125 to 6.25	19.8	14.1	34.7	Dose-dependent effect	Activity (Pseudomonas aeruginosa [14]): >200 µM; Activity (Pseudomonas aeruginosa [15]): 26.9 µM; Activity (Pseudomonas aeruginosa [16]): >200 µM; Activity (Escherichia coli [17]): 1.68 µM; Activity (Escherichia coli [18]): 100 µM; Activity (Klebsiella pneumoniae [19]): 13.4 µM; Activity (Klebsiella pneumoniae [20]): 12.5 µM; Activity (Acinetobacter baumannii [21]): 6.72 µM; Activity (Acinetobacter baumannii [22]): 100 µM
